A short description of data set [1]: Cytotoxicity, MTT reduction assay in HepG2 cells. In kind it is cell-based. The note with it: human, HepG2 cells, CC50 (HepG2). In short, it runs like this: (§1)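 HepG2 cells grown at 37 °C, 5% CO2 in DMEM with streptomycin (40 mg/L) and 10% heat-inactivated FBS. Seeded at 1 × 10^3 cells/well, then exposed to serial dilutions of test compound for 72 h, each concentration in triplicate. MTT added for 4 h; formazan dissolved in isopropanol, read at OD570. Viability expressed as % of vehicle control; CC50 fitted from % viability vs log concentration.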

Data set [2] is described as follows: Cytotoxicity, methylene blue staining in Calu-3 cells. The note with it: human, Calu-3 cell monolayers. Format: cell-based. In short, it runs like this:
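Calu-3 monolayers (2 × 10^4 cells/well) exposed to test compound at several concentrations for 72 h at 37 °C, 5% CO2, triplicate per concentration. Cells PBS-washed, then fixed and stained 1 h at 37 °C with HBSS + 1.25% glutaraldehyde + 0.6% methylene blue. Rinsed with water; dye eluted 15 min at room temperature (50% ethanol, 49% PBS, 1% acetic acid); A660 read. CC50 fitted from % viability vs log concentration.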

A further data set relates to SARS-CoV-2. In kind it is cell-based, SARS-CoV-2 B.1 lineage. As to conditions: correlation between anti-SARS-CoV-2 activity (EC50) and HepG2 cytotoxicity (CC50).
The next data set relates to HepG2 cell lines. Nature of the data set: Cytotoxicity, MTT reduction assay in HepG2 cells. Format: cell-based. As to conditions: read-out: CC50 (HepG2), 72 h. In short, it runs like this: as §1
Background: Tetrazolium assays rely on reduction of a dye to a coloured formazan, in cell work by metabolically active cells.

In the case of `Cc1c(-c2ccc(-c3ccccc3F)cc2)nc2ccc(F)cc2c1C(=O)O` [brequinar], the values for the CC50 at 72 h in data set [1] and in data set [2] were 17 ± 4 µM and 48 ± 2 µM, respectively.

Turning to `CC(C)=CCC1=C(O)C(=O)c2ccccc2C1=O` [lapachol], the selectivity index in the data set on SARS-CoV-2 is recorded as 47 ± 7. Also, the CC50 at 72 h in data set [1] was 71 ± 9 µM; in data set [2], 67 ± 2 µM.

With `C/C(O)=C(\C#N)C(=O)Nc1ccc(C(F)(F)F)cc1` [teriflunomide], the CC50 at 72 h in data set [1] amounted to 164 µM; in data set [2], 59 ± 2 µM. Further, the CC50 in the data set on HepG2 cell lines is 160 ± 20 µM.

A word on the CC50: it is the concentration that lowers cell viability or growth by half.

For the origin of these results see PMC10938441 (ACS Omega, 2024).
